Bioassay records deposited in PubChem BioAssay by several laboratories.
Only some compounds are listed: those with a hit (about 2.2% of all), similar ones and a draw of the others.
KLK7 zymogen act = proKLK7 zymogen activators, primary screen, biochemical, fluorescence intensity. Kallikrein-7 (Homo sapiens), P49862. AID 652039, 2013. purified proKLK7, EDANS-DABCYL substrate fluorescence; 100% is mature enzyme control, 0% vehicle. 370,000 tested, 0.9% active. activation, % at 7 µM;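 active = activation above the mean of all tested compounds plus 3 SD, computed per campaign excluding outliers beyond control limits, cut at about 13% in these data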
Target sequence (P49862 whole entry, looked up): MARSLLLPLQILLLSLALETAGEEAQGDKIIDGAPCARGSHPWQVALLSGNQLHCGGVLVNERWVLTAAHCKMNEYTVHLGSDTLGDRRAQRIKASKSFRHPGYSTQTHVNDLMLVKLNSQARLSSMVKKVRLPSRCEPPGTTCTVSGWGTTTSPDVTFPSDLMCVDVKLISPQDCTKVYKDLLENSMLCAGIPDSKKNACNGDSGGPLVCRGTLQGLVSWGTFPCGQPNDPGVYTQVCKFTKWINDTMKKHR
Tn6 DDE FP = inhibitors of Tn6 peptide binding to fibrin DD(E), primary screen, biochemical, fluorescence polarization, human fibrin, Tn6 probe; Fibrinogen beta chain (Homo sapiens), P02675; Fibrin DD(E) TRITC-Tn6 fluorescence polarization displacement; inhibition, % at 8.3 µM; 370,000 tested, 0.21% active;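 active = inhibition above a per-campaign cutoff: mean of compounds within control limits plus 3 SD, cut at about 15% in these data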
DDE Tn7 FP inh = inhibitors of Tn7 peptide binding to fibrin DD(E), primary screen, biochemical, fluorescence polarization, human fibrin, Tn7 probe. Fibrinogen beta chain (Homo sapiens), P02675. FP displacement of FITC-Tn7 peptide from fibrin DD(E); 0% = median of compound wells per plate. inhibition, % at 8.3 µM. 370,000 tested, 0.13% active. AID 720508, 2013;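 active = inhibition above the mean of compounds falling within the control limits plus 3 SD of them, cut at about 14% in these data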
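Assay system: human fibrin DD(E) protein / Input: 2 µM fibrin DD(E) / Benchmarks: high control of 10 µM Aha-Tn7 peptide / Measured by: fluorescence polarization of the labelled Tn7 tracer / Medium: Tris buffer with calcium and detergent, pH 7.8 / Timing: 10 min compound pre-incubation, 3 h probe incubation at room temperature / Repeats: one replicate per compound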
Neddylation inh = inhibitors of cullin neddylation, primary screen, biochemical, TR-FRET, uHTS, NAE and Ubc12; calls only at 25 µM; AID 651699, 2012; 360,000 tested, 0.58% active; in the data active = inhibition above about 36%
SKN-1 inh = suppressors of acrylamide-induced Pgst-4::GFP reporter in worms, primary screen, SKN-1 inhibitor project, whole organism, uHTS, GFP/RFP fluorescence ratio, strain VP596. inhibition, % at 21.8 µM. C. elegans VP596 Pgst-4::GFP/RFP ratio, 24 h. 360,000 tested, 0.49% active;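 active = interference check ratio from 0.5 to 1.5 plus GFP to RFP signal ratio inhibition reaching or exceeding a fixed threshold, cut at about 30% in these data, passing the limit was not always enough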
MT1-MMP act inh = blockers of MT1-MMP proenzyme processing, primary screen, HT1080 RFP-PRO-GFP cells, GFP/RFP fluorescence; Matrix metalloproteinase-14 (Homo sapiens), P50281; GFP/RFP ratio fluorescence, overnight; percent of plate control window, DMSO zero; GFP/RFP ratio change, % at 20 µM; 360,000 tested, 0.061% active;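 active = GFP/RFP ratio change of at least 30% with cell ATP level not reduced by more than half and red fluorescence within 50% of control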
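Assay system: HT1080 RFP-PRO-GFP cells | Dosing: 20 µM single dose, 1% DMSO | Incubation: Cells overnight before dosing, compound overnight, 37 °C, 5% CO2 | Evaluation: GFP/RFP fluorescence ratio | Control set: DMSO-only wells and HT1080 RFP-L50D-GFP cell wells as references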
Hits are given with their value; n = inactive; x = no result shown; + = active, no number.

SMILES	KLK7 zymogen act	Tn6 DDE FP	DDE Tn7 FP inh	Neddylation inh	SKN-1 inh	MT1-MMP act inh
CCc1nnc(NC(=O)COc2ccc3ccccc3c2)s1	n	n	n	n	n	n
Cc1ccc2cc3c(NC(=O)c4cccnc4)nn(C)c3nc2c1	n	n	n	n	40	n
CCOC(=O)C1=c2s/c(=C\c3cccnc3)c(=O)n2C(N)=C(C(=O)OC)C1c1cccnc1 (stereo unspecified)	n	n	n	n	n	n
COc1cccc(-c2csc(NC3OC(=O)c4c3ccc(OC)c4OC)n2)c1 (stereo unspecified)	n	n	n	n	n	n
O=C(COC(=O)CC1CCCC1)Nc1ccc(Cl)cn1	n	n	n	n	n	n
COC(=O)c1ccc(N)c(N=CC2=C(O)CC(C)(C)CC2=O)c1	n	n	n	x	n	n
O=C1CCC(=O)c2ccc3c4c(ccc1c24)CC3	n	n	n	+	n	n
CC1(C)c2ccccc2C(=O)c2ccccc21	n	n	n	n	45.6	n
O=C1Nc2ccccc2C12Nc1ccccc1-c1nc3ccccc3n12 (stereo unspecified)	n	n	n	n	n	n
COc1c(C(=O)Nc2nccs2)ccc2ccccc12	n	n	n	n	55.2	n
Cc1ccn2c(NC3CCCC3)c(-c3ccncc3)nc2c1	n	n	n	x	n	n
COc1ccc(CC(=O)OCc2csc(CC(=O)Nc3ccc(C)cc3)n2)cc1	n	n	n	n	n	n
COc1ccc(NS(=O)(=O)c2cccc(-c3nnc(-c4ccccc4)o3)c2)cc1	n	n	n	n	34.0	n
COC(=O)C1=C(C)N=c2s/c(=C/c3cccs3)c(=O)n2C1c1cccs1 (stereo unspecified)	n	n	n	n	39	n
O=C(Nc1nc(-c2ccc3c(c2)OCCO3)cs1)c1ccco1	n	n	n	n	n	n
CC(NC(=O)c1ccc(Br)s1)C1CCCO1 (stereo unspecified)	x	x	x	n	n	n
CCOC(=O)N1CCN(C(=O)Nc2ccc(Cl)cc2)CC1	n	n	n	n	35.5	n
Nc1cccc2c1C(=O)c1ccc(Cl)cc1C2=O	n	n	n	n	46	n
Cc1occc1-c1nnc(SCC(=O)N(C)c2ccccc2)n1C	n	n	n	n	n	n
COc1cc(/C=N/NC(=O)c2sc3nc(C)cc(C)c3c2N)ccc1O	n	n	n	+	n	n
COn1c(-c2ccc(Cl)cc2)nc2ccc(Cl)cc21	n	n	n	n	87.4	n
Cc1ccc(C(C[N+](=O)[O-])c2c(-c3ccccc3O)[nH][nH]c2=O)cc1 (stereo unspecified)	n	n	n	+	n	n
COc1cc(C2Nc3cccc4cccc(c34)N2)ccc1OC(C)=O	x	x	x	n	n	31.2
CCOc1ccccc1NC(=O)COC(=O)COc1cccc2c1OC(C)(C)C2	n	n	n	n	n	n
COc1ccc2c(c1)c(=O)oc1cc(OCC(=O)N3CCCC(C)C3)ccc12 (stereo unspecified)	n	n	n	x	n	n
SMILES	KLK7 zymogen act	Tn6 DDE FP	DDE Tn7 FP inh	Neddylation inh	SKN-1 inh	MT1-MMP act inh
COc1c(C(=O)Nc2ccc(Br)cn2)ccc2ccccc12	n	n	n	n	n	n
O=S(=O)(NC1CCCC1)c1cccc(-c2nnc(-c3ccccc3)o2)c1	x	x	x	n	n	n
CC[n+]1c(/C=C/c2ccc(N(C)C)cc2)ccc2ccccc21	n	n	n	n	n	n
Cc1cc(C)c2c3c(sc2n1)C(c1cccc(F)c1)C(C#N)=C(N)O3 (stereo unspecified)	n	n	n	+	n	n
O=C(CSc1nnc(COc2cccc3ccccc23)o1)N1c2ccccc2CCc2ccccc21	n	n	n	n	45	n
COc1ccccc1C1CC(=O)Oc2cc(OC)c(OC)c(OC)c21 (stereo unspecified)	n	n	n	n	n	n
CCc1nc(NCCC(C)C)c(C#N)c2c1CCCC2	n	n	n	n	43.2	n
Oc1ccc(-c2cnc3ccccc3n2)cc1	n	n	n	n	n	x
O=C(Nc1nc(-c2ccc(S(=O)(=O)N3CCCC3)cc2)cs1)c1cccs1	n	n	n	n	37.6	n
CCOc1ccccc1CN(CCc1ccc2c(c1)OCO2)Cc1ccccn1	n	n	n	n	n	n
CCOC(=O)Oc1ccc2c(=O)c(Oc3cccc(C)c3)coc2c1	75.9	n	n	x	n	n
Cc1ccc(S(=O)(=O)N2CC=C(c3c(C)n(C)c4ccccc34)CC2)cc1	n	n	n	n	52	n
COc1ccc2c(c1)nc(NCCO)n2C	n	n	n	n	n	n
Cc1ccc(-c2nnc(NC(=O)C3=COCCO3)o2)c(C)c1	n	n	n	n	n	x
CCc1ccc(/C=C2\SC(=S)N(CCCC(=O)Nc3ccccn3)C2=O)cc1	n	n	n	n	47.5	n
O=C(NCCN1CCOCC1)c1cc(-c2ccccc2Cl)nc2ccccc12	n	n	n	n	n	n
Fc1ccc(/C=C/c2nnc(-c3cccs3)o2)cc1	n	n	n	n	53.9	n
c1ccc(-c2nc(CSc3nnc(-c4cccs4)o3)cs2)cc1	n	n	n	n	29.1	n
CC(C(=O)NCC1CCCCC1)N1CCc2ccccc2C1 (stereo unspecified)	n	n	n	n	n	n
CCOc1ccc(-c2c(C#N)c(N)nc3c2c(=O)n(C)c(=O)n3C)cc1OC	n	n	n	n	n	n
Cc1cccc(NS(=O)(=O)c2cc(C(=O)N3CCCC3)ccc2Cl)c1	n	n	n	n	n	n
COc1ccc(/C=N/n2c(=O)[nH]c3c([nH]c4ccc(Br)cc43)c2=O)cc1CN1CCOCC1	n	n	n	n	37	n
C(#Cc1ccc2c(c1)COc1c3ccccc3nn1-2)c1ccccc1	n	n	n	n	37	n
O=C(CSc1nc(-c2ccco2)cc(C(F)(F)F)n1)NC1CCCCCCC1	n	n	n	n	36.7	n
N#CCN1C(=O)C(=O)N(Cc2cccc(C(F)(F)F)c2)C1=O	n	n	n	n	n	n
